Each block holds one compound with its values, some of them ahead of it.
What was measured:
[1] = target: T1, Integrin alpha-4/beta-1 (Homo sapiens, UniProt P05556+P13612); assay: Displacement of [35S]-labeled ligand from VLA4 in human Jurkat cells washed with buffer containing non activating Ca2+ and Mg2+ by competitive binding assay; format: cell-based
Method in brief: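 Competition binding in Jurkat cells with a ³⁵S-labeled ligand, VLA-4 held non-activated in Ca²⁺/Mg²⁺ buffer; IC₅₀ reported; data are means of three independent runs or n = 1.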

[2] = target: T1, Integrin alpha-4/beta-1; assay: Inhibition of VLA4 in human whole blood
Method in brief: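 Competitive binding run in human whole blood; IC₅₀ read-out.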

[3] = tested on: Rattus norvegicus; assay: AUC in rat at 5 mg/kg, po; format: ADME, organism-based, Plasma; parameters: dose 5 mg/kg, route oral; conditions: in vivo
[4] = Plasma clearance in rat at 5 mg/kg, po; format: ADME, organism-based; parameters: dose 5 mg/kg, route oral
[5] = tested on: Integrin alpha-4/beta-1 (Rattus norvegicus); assay: Receptor occupancy of VLA4 in rat whole blood washed with buffer containing non activating Ca2+ and Mg2+ at 37 degC after 12 hrs
[6] = tested on: Integrin alpha-4/beta-1 (Rattus norvegicus); assay: Receptor occupancy of VLA4 in rat whole blood washed with buffer containing non activating Ca2+ and Mg2+ at 37 degC after 24 hrs
[7] = tested on: Rattus norvegicus; assay: Receptor occupancy of VLA4 in rat at 5 mg/kg, po after 24 hrs; format: functional
Method in brief: (§1)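 Parent acid given orally to rats at 5 mpk; VLA-4 receptor occupancy assayed at 12 h and 24 h after dosing.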

[8] = Bioavailability in rat at 5 mg/kg, po; format: ADME, organism-based; conditions: in vivo
[9] = Cmax in rat at 5 mg/kg, po; format: ADME, organism-based; parameters: dose 5 mg/kg, route oral; conditions: in vivo
[10] = target: T1, Integrin alpha-4/beta-1; assay: Displacement of [35S]-labeled ligand from VLA4 in human Jurkat cells washed with buffer containing activating Mn2+ by competitive binding assay; format: cell-based
[11] = tested on: Rattus norvegicus; assay: Receptor occupancy of VLA4 in rat at 5 mg/kg, po after 12 hrs; format: functional; method in brief: as §1
[12] = target: T1, Integrin alpha-4/beta-1; assay: Receptor occupancy of VLA4 in whole blood washed with buffer containing activating Mn2+ at 37 degC after 3 hrs; format: tissue-based
[13] = tested on: Rattus norvegicus; assay: Receptor occupancy of VLA4 in rat at 1.5 mg/kg after 24 hrs; format: functional
Method in brief: (§2)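 Ethyl ester prodrug given orally to rats at 1.5 mpk; VLA-4 receptor occupancy measured at 12 h and 24 h post-dose.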

[14] = tested on: Rattus norvegicus; assay: Receptor occupancy of VLA4 in rat at 1.5 mg/kg after 12 hrs; format: functional; method in brief: as §2

T1 sequence (P05556 whole entry): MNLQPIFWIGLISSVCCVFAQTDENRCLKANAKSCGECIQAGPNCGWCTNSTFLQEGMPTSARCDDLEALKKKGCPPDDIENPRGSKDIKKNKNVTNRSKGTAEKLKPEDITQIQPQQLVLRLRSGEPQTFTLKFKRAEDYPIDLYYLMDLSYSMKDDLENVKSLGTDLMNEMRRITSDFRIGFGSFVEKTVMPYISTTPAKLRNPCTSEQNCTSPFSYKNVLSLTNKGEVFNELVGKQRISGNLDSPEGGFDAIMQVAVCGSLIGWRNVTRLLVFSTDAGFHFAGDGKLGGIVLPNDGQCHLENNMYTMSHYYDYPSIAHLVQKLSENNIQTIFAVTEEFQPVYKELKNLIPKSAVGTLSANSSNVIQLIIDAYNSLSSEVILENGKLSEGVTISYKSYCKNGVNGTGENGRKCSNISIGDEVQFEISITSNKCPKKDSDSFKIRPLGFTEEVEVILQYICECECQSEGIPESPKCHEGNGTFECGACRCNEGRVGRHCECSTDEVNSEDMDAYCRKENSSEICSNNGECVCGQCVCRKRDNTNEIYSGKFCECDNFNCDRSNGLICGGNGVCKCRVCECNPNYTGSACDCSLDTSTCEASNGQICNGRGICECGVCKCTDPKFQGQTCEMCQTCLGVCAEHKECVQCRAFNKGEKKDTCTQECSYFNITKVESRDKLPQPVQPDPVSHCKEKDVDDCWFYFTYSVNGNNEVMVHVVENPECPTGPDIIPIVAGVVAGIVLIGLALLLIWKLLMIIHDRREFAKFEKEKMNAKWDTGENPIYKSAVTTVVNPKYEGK
T1 sequence (P13612 whole entry): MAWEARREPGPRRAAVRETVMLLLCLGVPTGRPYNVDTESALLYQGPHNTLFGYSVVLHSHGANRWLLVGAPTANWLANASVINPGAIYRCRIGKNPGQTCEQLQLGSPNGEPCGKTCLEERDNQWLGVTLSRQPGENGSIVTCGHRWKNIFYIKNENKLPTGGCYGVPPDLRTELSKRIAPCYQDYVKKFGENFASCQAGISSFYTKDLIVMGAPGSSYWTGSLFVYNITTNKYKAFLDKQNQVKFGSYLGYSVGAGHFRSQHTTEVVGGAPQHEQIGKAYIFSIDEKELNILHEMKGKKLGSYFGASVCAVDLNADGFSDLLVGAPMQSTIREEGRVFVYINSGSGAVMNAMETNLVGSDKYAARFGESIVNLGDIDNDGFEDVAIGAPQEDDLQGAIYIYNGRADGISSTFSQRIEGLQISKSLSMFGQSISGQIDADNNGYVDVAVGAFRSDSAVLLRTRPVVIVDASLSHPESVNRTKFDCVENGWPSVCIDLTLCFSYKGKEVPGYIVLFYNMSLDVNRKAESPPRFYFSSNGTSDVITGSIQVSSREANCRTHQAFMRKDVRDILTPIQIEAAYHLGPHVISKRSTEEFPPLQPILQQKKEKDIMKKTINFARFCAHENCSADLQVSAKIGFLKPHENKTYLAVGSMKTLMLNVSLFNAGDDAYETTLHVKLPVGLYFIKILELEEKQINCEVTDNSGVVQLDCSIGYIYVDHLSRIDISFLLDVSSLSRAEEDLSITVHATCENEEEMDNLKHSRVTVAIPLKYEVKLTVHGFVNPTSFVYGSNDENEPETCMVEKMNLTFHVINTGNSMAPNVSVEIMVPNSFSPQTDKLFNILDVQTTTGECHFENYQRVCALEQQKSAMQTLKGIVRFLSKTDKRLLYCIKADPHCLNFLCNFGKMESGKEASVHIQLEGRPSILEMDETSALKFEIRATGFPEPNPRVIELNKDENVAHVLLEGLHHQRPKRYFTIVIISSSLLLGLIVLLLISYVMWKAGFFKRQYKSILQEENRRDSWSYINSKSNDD

SMILES: N#Cc1cccc(S(=O)(=O)N2C[C@H](N3CCCCC3)C[C@H]2C(=O)N[C@@H](Cc2ccc(NC(=O)c3c(Cl)cncc3Cl)cc2)C(=O)O)c1
- IC50 [1]: 0.11 nM

SMILES: N#Cc1cccc(S(=O)(=O)N2C[C@H](N3CCC(F)(F)CC3)C[C@H]2C(=O)N[C@@H](Cc2ccc(NC(=O)c3c(Cl)cncc3Cl)cc2)C(=O)O)c1
- IC50 [1]: 0.22 nM

SMILES: N#Cc1cccc(S(=O)(=O)N2C[C@H](N3CCC3)C[C@H]2C(=O)N[C@@H](Cc2ccc(NC(=O)c3c(Cl)cncc3Cl)cc2)C(=O)O)c1
- IC50 [1]: 0.15 nM

SMILES: N#Cc1cccc(S(=O)(=O)N2C[C@H](N3CCCC(F)(F)C3)C[C@H]2C(=O)N[C@@H](Cc2ccc(NC(=O)c3c(Cl)cncc3Cl)cc2)C(=O)O)c1
- IC50 [1]: 0.03 nM
- AUC [3]: 50 nM·h
- IC50 [2]: 0.07 nM
- CL/F [4]: > 100 mL/min/kg
- Activity [5]: 70%
- Activity [6]: 40%
- Activity [7]: 22%
- bioavailability [8]: < 5%
- Cmax [9]: 27 nM
- IC50 [10]: 0.02 nM
- Activity [11]: 65%
- Activity [12]: 95%

SMILES: N#Cc1cccc(S(=O)(=O)N2C[C@H](N3CC(F)C3)C[C@H]2C(=O)N[C@@H](Cc2ccc(NC(=O)c3c(Cl)cncc3Cl)cc2)C(=O)O)c1
- IC50 [1]: 0.27 nM

SMILES: N#Cc1cccc(S(=O)(=O)N2C[C@H](NC3CCC3)C[C@H]2C(=O)N[C@@H](Cc2ccc(NC(=O)c3c(Cl)cncc3Cl)cc2)C(=O)O)c1
- IC50 [1]: 0.15 nM
- Activity [12]: 95%

SMILES: N#Cc1cccc(S(=O)(=O)N2C[C@H](N3CC[C@H](F)C3)C[C@H]2C(=O)N[C@@H](Cc2ccc(NC(=O)c3c(Cl)cncc3Cl)cc2)C(=O)O)c1
- IC50 [1]: 0.24 nM

SMILES: N#Cc1cccc(S(=O)(=O)N2C[C@H](N3CCCC3)C[C@H]2C(=O)N[C@@H](Cc2ccc(NC(=O)c3c(Cl)cncc3Cl)cc2)C(=O)O)c1
- IC50 [1]: 0.22 nM

SMILES: CCOC(=O)[C@H](Cc1ccc(NC(=O)c2c(Cl)cncc2Cl)cc1)NC(=O)[C@@H]1C[C@@H](N2CCCC(F)(F)C2)CN1S(=O)(=O)c1cccc(C#N)c1
- Activity [13]: 60%
- Activity [14]: 88%

SMILES: CCOC(=O)[C@H](Cc1ccc(NC(=O)c2c(Cl)cncc2Cl)cc1)NC(=O)[C@@H]1C[C@@H](NC2CCC2)CN1S(=O)(=O)c1cccc(C#N)c1
- Activity [13]: 25%

Further compounds by falling IC50 [1], results first:

- IC50 [1]: 0.9 nM
SMILES: N#Cc1cccc(S(=O)(=O)N2C[C@H](N3CC(F)(F)C3)C[C@H]2C(=O)N[C@@H](Cc2ccc(NC(=O)c3c(Cl)cncc3Cl)cc2)C(=O)O)c1

- IC50 [1]: 0.35 nM
SMILES: N#Cc1cccc(S(=O)(=O)N2C[C@H](N3CCC(F)CC3)C[C@H]2C(=O)N[C@@H](Cc2ccc(NC(=O)c3c(Cl)cncc3Cl)cc2)C(=O)O)c1

- IC50 [1]: 0.21 nM
SMILES: N#Cc1cccc(S(=O)(=O)N2C[C@H](N3CCCC(F)C3)C[C@H]2C(=O)N[C@@H](Cc2ccc(NC(=O)c3c(Cl)cncc3Cl)cc2)C(=O)O)c1 (stereo not given in full)

- IC50 [1]: 0.12 nM
SMILES: N#Cc1cccc(S(=O)(=O)N2C[C@H](N3CC[C@@H](F)C3)C[C@H]2C(=O)N[C@@H](Cc2ccc(NC(=O)c3c(Cl)cncc3Cl)cc2)C(=O)O)c1

- IC50 [1]: 0.1 nM
SMILES: N#Cc1cccc(S(=O)(=O)N2C[C@H](N3CCC(F)(F)C3)C[C@H]2C(=O)N[C@@H](Cc2ccc(NC(=O)c3c(Cl)cncc3Cl)cc2)C(=O)O)c1

- IC50 [1]: 0.02 nM
- IC50 [2]: 3.1 nM
SMILES: N#Cc1cccc(S(=O)(=O)N2C[C@H](N(CC(F)(F)F)C3CCC3)C[C@H]2C(=O)N[C@@H](Cc2ccc(NC(=O)c3c(Cl)cncc3Cl)cc2)C(=O)O)c1
